Screening results from PubChem BioAssay.
KCNK3 inh: human KCNK3 channel inhibition, primary screen. 340,000 compounds, 0.84% hits. CHO-KCNK3 thallium flux, FluxOR fluorescence; hits give low values. O14649. B-score at 10 µM;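 active = B-score under library mean minus 4 SD, starting fluorescence ratio at most library mean plus 5 SD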;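 note: more negative B-score means stronger inhibition of thallium flux through KCNK3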
KCNQ1 block: human KCNQ1 channel inhibition. CHO-K1 KCNQ1, FluxOR thallium flux fluorescence; hits give high values. 310,000 compounds, 1.3% hits. B-score at 10 µM. P51787. AID 2642;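 active = compounds whose thallium flux B-score, printed positive for inhibition, exceeds three library SD while starting fluorescence stays within three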;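 note: channel opened by potassium depolarization with thallium stimulus after 20 min compound exposure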
KCNK9 inh: human KCNK9 channel inhibition | HEK293 KCNK9, FluxOR thallium flux fluorescence; hits give low values | 310,000 compounds, 1.2% hits | AID 488922 | B-score at 10 µM | Q9NPC2;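 active = ratio B-score over 3 SD below the library mean, with starting fluorescence within 5 SD of its mean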;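 note: negative B-score means less thallium flux so channel inhibition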
KCNQ1 act: human KCNQ1 channel potentiation or activation; CHO-K1 KCNQ1, thallium flux FluxOR fluorescence; hits give high values; P51787; B-score at 10 µM; 310,000 compounds, 0.35% hits; AID 2648;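 active = fluorescence ratio B-score, a plate-corrected score, at least three library SD, with initial intensity B-score within 5 SD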
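Material: CHO-K1 cells stably expressing KCNQ1. Medium: assay buffer for compound exposure, DMSO matched across wells. Reagent: K+/Tl+ depolarizing stimulus. Compound dosing: single-concentration screen. Times: 37 °C overnight plating, 90-min dark dye load, 20-min compound pretreatment. Technique: FluxOR Tl+ flux fluorescence.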
hERG rescue: hERG (human) protection from proarrhythmic block | AID 1511 | Q12809 | CHO-hERG, FluxOR thallium flux, dofetilide IC70 present | 310,000 compounds, 0.51% hits | activation (rescue from dofetilide block), less the hit threshold, % at 10 µM;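 active = activation above the mean of controls blocked by dofetilide plus 5 SD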;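 note: thallium influx through hERG after potassium depolarization seen as dye fluorescence rise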
Kir21 block: Kir2.1 (mouse) channel inhibition | HEK293-Kir2.1, FluxOR thallium flux fluorescence; hits give low values | B-score at 10 µM | P35561 | 310,000 compounds, 0.85% hits;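 active = fluorescence ratio B-score at or below minus 3 SD of library scores, with starting-brightness B-score within 2 SD, cut at about -4.2 in these data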;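 note: channel flux triggered by added potassium and thallium sulfate stimulus; B-score of peak minus minimum fluorescence over baseline after thallium stimulus; more negative B-score means stronger Kir2.1 block with less thallium influx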
Target sequence (P35561 whole entry, looked up): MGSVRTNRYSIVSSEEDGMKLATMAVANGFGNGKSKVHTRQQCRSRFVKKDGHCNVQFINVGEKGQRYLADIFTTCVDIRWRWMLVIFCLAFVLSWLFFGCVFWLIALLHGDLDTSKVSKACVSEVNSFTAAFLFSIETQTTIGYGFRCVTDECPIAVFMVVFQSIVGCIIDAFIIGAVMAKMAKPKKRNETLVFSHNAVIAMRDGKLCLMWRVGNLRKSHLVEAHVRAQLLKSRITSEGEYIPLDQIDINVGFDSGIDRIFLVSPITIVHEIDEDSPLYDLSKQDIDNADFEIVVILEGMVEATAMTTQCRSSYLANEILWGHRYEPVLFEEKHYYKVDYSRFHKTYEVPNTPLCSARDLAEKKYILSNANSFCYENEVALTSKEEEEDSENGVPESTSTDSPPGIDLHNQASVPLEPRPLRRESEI
* marks the source's active call; other numbers are inactive results; i = inactive; / = no result shown. A selection: hits, their analogues and other compounds. The true share with any hit is near 3.7%.

SMILES | KCNK3 inh | KCNQ1 block | KCNK9 inh | KCNQ1 act | hERG rescue | Kir21 block
N#CC(C#N)=NNc1ccc(-n2ccc(C(F)(F)F)n2)cc1 | i | 7* | i | i | -35.5 | -6.02*
C[C@@H]1C[C@H]2OC(=O)C3(CO3)[C@H]2[C@H](O)[C@]2(C)C(=O)C3OC3[C@@H]12 (stereo partly drawn) | / | i | i | i | -3.0 | -0.07
CCCCc1ccc(NC2=NCCCS2)cc1 | i | i | i | i | -17.9 | -4.9*
CCCCCSc1cc(OC)c(CCNC)cc1OC | i | i | i | i | -6.4 | -8.94*
COc1cc2c(cc1OC)C13CCN4CC5=CCOC(CC(=O)O)C(C5CC41)C3N2 (stereo not drawn) | i | / | / | / | / | /
Cc1cnc(-n2c(=S)[nH]c3ccccc3c2=O)s1 | i | / | / | / | / | /
CC1N=C(c2ccccc2Cl)c2cc(Br)ccc2NC1=O (stereo not drawn) | i | i | i | i | 7.6* | 1.48
O=C(CCCN1CCC2(CC1)C(=O)NCN2c1ccccc1)c1ccc(F)cc1 | i | i | i | 23* | -15.3 | -0.38
CCOc1ccc(-n2c(-c3ccoc3)nc3ccccc3c2=O)cc1 | i | i | i | i | -12.8 | 0.05
COC(=O)C(C)Oc1cc(C)cc2oc(=O)c3c(c12)CCCC3 (stereo not drawn) | -9.19* | i | i | i | -5.8 | -2.35
CC(=O)c1cn(CCCOc2ccccc2)c2ccccc12 | i | i | i | i | -15.9 | -4.63*
Cc1nc2ccccc2c(=O)n1-c1cc([N+](=O)[O-])cc([N+](=O)[O-])c1 | i | i | i | i | 4.7* | -0.08
CC(C)CCNC(=O)c1cc(C(=O)c2cc(F)ccc2O)cn(CCC(C)C)c1=O | i | i | i | i | -5.5 | -1.22
C[C@H]1CCCC(=O)CCC/C=C/c2cc(O)cc(O)c2C(=O)O1 | i | i | i | i | -14.4 | -4.4*
CN[C@H]1C[C@H]2O[C@@](C)([C@H]1OC)n1c3ccccc3c3c4c(c5c6ccccc6n2c5c31)C(=O)NC4 | / | i | i | 18* | -9.7 | -0.51
CCOP(=O)(C#CC(C)(C)C)C(O)(c1ccccc1)C(F)(F)F (stereo not drawn) | i | i | i | i | -14.7 | -4.35*
O=P(Oc1ccccc1)(Oc1ccccc1)N1CCOCC1 | i | / | / | / | / | /
CCCCNC(C)Cc1ccccc1 (stereo not drawn) | i | / | / | / | / | /
COC(=O)C1=C(c2ccccc2)C[C@@H]2CC[C@H]1N2C(=O)N1CCCC1 | i | i | i | i | -5.4 | 0.06
CN1C(=O)/C(=C\c2ccc(Br)s2)C(=O)NC1=S | i | i | i | i | 15.0* | -0.55
COc1cccc(CC(=O)N2CCN(Cc3cccc(Cl)c3)CC2)c1 | i | i | i | 8* | -4.9 | -0.25
CC(Cc1ccccc1)N(C)CC1C(=O)C2CCC1C2 (stereo not drawn) | i | / | / | / | / | /
CCN1/C(=C\C=C\C2=[N+](CC)c3ccccc3C2(C)C)C(C)(C)c2ccccc21 | i | 21* | i | i | -55.6 | -12.9
COc1ccc(SCC2CN(C)CCC2c2ccc(F)cc2)cc1 (stereo not drawn) | i | i | i | i | -13.1 | -4.82*
Cc1ccccc1N1C(=O)NC(=O)/C(=C/c2ccc(N3CCOCC3)o2)C1=O | i | 6* | i | i | -21.6 | -3.49
SMILES | KCNK3 inh | KCNQ1 block | KCNK9 inh | KCNQ1 act | hERG rescue | Kir21 block
O=C1N[C@H](Cc2ccccc2)C(=O)N2[C@@H]3[C@H](C[C@@H]12)c1ccccc1N3OOSc1ccccc1 | i | i | i | i | -14.8 | -1.05
CCOC(=O)[C@@H]1[C@H]2COc3ccc(Br)cc3[C@@H]2N2C(=O)N(c3cccc(C)c3)C(=O)[C@]12C | i | i | i | i | -6.4 | -0.47
C/C1=C\[C@@H](C)C/C=C/[C@H]2[C@@H]3O[C@]3(C)[C@@H](C)[C@H]3[C@H](Cc4c[nH]c5ccccc45)NC(=O)[C@]32C(=O)/C=C/C(=O)[C@@H]1O | i | i | i | 22* | -0.6 | -2.06
C=C1C(=O)O[C@@H]2C[C@@H](C)[C@@H]3C=CC(=O)[C@@]3(C)[C@@H](O)[C@H]12 | i | i | i | i | -7.5 | -4.33*
CCOC(=O)c1c(-n2c(C)cc(C=C3C(=O)NC(=S)NC3=O)c2C)sc2c1CCCC2 | i | i | i | i | -17.1 | -4.85*
CC(C)(C)NC(=S)N1CCn2cccc2C1c1cccnc1 (stereo not drawn) | i | i | i | i | -4.9 | 0.59
CN1CC2=CC(O)CC3Oc4c(O)ccc(c4[C@]23C)C1 (stereo partly drawn) | i | i | i | i | -4.3 | 0.07
O=C1Nc2ccc(Br)cc2C(c2ccccc2Cl)=NC1O (stereo not drawn) | i | i | i | i | -6.3 | -1.12
Cc1ccccc1CN1CCN(Cc2ccccc2)CC1 | i | i | i | i | -6.3 | -4.65*
Cn1c(O)c(Cc2ccc(OCc3ccccc3)cc2)c(=O)n(C)c1=O | i | i | i | i | -7.4 | 1.27
CC(C)(C)c1cc([N+](=O)[O-])cc(C(C)(C)C)c1O | / | 6* | i | i | -17.9 | -1.31
CCCCc1cc(=O)oc2cc(OCC(=O)N3C[C@H]4C[C@@H](C3)c3cccc(=O)n3C4)c(Cl)cc12 | i | i | i | i | -7.7 | -0.86
Cc1ccc(N2C(=O)NC(=O)/C(=C\c3cnc(-c4ccccc4)nc3)C2=O)cc1 | i | i | i | i | -7.6 | -0.26
Cn1c(O)c(C=NCCN2CCN(C(=O)Nc3ccccc3)CC2)c(=O)n(C)c1=O | i | i | i | i | -7.0 | -0.37
COc1cccc(-n2c(/C=C/c3ccc(O)c(O)c3)nc3ccccc3c2=O)c1 | i | 6* | i | i | -27.8 | -1.86
CC(C)C[C@H]1C(=O)N2CCCC2[C@]2(O)O[C@](NC(=O)[C@@H]3C=C4c5cccc6[nH]cc(c56)CC4N(C)C3)(C(C)C)C(=O)N12 (stereo partly drawn) | i | 8* | i | i | -10.1 | 0.87
Cc1cccc(NP2(=O)NCCCN2)c1 | i | / | / | / | / | /
CC(=Nc1ccccc1N)c1c(O)n(C)c(=O)n(C)c1=O | i | i | i | i | -0.3 | -0.02
CC(NCc1ccc(Cl)c(Cl)c1)C(O)c1ccccc1 (stereo not drawn) | i | i | i | i | -6.3 | -4.6*
